In ChEMBL document CHEMBL1129625, “11-substituted (R)-aporphines: synthesis, pharmacology, and modeling of D2A and 5-HT1A receptor interactions” (J Med Chem, 1996):

Key:
Rattus norvegicus [1] = assay: In vivo accumulation of 5HTP in percent of saline control was determined in limbic forebrain of reserpine pretreated rat at dose of 3.2 uM/kg; assay type: functional
Outline: (§1)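 Rats get reserpine 5 mg/kg sc 18–20 h beforehand. A single dose of test drug is given. NSD1015 (117 mg/kg sc) is injected 30 min after drug to block decarboxylase. 5-HTP or DOPA accumulation is measured in limbic forebrain, striatum and cortex and expressed as percent of saline controls, mean ± SEM, n = 2–4. Statistics use one-way ANOVA with Fisher's PLSD.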

Rattus norvegicus [2] = assay: In vivo accumulation of DOPA in percent of saline control was determined in limbic forebrain of reserpine pretreated rat at dose of 3.2 uM/kg; assay type: functional; outline: as §1
Rattus norvegicus [3] = assay: In vivo accumulation of DOPA in percent of saline control was determined in striatum of reserpine pretreated rat at dose of 3.2 uM/kg; assay type: functional; outline: as §1
Rattus norvegicus [4] = assay: In vivo accumulation of 5HTP in percent of saline control was determined in cortex of reserpine pretreated rat at dose of 3.2 uM/kg; assay type: functional; outline: as §1
Rattus norvegicus [5] = assay: In vivo accumulation of DOPA in percent of saline control was determined in cortex of reserpine pretreated rat at dose of 3.2 uM/kg; assay type: functional; outline: as §1
Rattus norvegicus [6] = assay: In vivo accumulation of 5HTP in percent of saline control was determined in striatum of reserpine pretreated rat at dose of 3.2 uM/kg; assay type: functional; outline: as §1
D(2) dopamine receptor [7] = target: T1, D(2) dopamine receptor (Homo sapiens, UniProt P14416); assay: Displacement of [3H]-raclopride fromd human Dopamine receptor D2A expressed in LtK- cells; assay type: cell-based
Outline: (§2)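 Radioligand displacement analysed with a one-site model. D1 sites come from rat striatum and are labelled with [3H]SCH23390. D2A is the cloned human receptor expressed in Ltk- cells and labelled with [3H]raclopride. Ki is the mean ± standard error of n = 2–3 experiments.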

[8] = target: T2, 5-hydroxytryptamine receptor 1A (Rattus norvegicus, UniProt P19327); assay: In vitro displacement of [3H]8-OH-DPAT binding to rat hippocampal 5-hydroxytryptamine 1A receptor; assay type: tissue-based, Hippocampus
T2 sequence (P19327 whole entry): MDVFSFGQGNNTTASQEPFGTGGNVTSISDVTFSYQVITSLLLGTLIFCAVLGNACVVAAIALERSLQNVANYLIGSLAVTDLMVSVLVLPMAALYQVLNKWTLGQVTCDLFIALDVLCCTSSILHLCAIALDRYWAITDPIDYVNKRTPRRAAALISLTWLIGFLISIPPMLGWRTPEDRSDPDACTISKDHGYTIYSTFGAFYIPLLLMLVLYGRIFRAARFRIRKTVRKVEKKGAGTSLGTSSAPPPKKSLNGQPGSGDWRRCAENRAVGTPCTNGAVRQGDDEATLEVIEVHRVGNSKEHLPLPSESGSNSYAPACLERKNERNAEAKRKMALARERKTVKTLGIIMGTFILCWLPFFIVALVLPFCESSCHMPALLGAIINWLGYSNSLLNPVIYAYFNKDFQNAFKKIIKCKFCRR

D(1A) dopamine receptor [9] = target: T3, D(1A) dopamine receptor (Rattus norvegicus, UniProt P18901)
Rattus norvegicus [10] = assay: In vivo accumulation of DOPA in percent of saline control was determined in limbic forebrain of reserpine pretreated rat at dose of 3.5 uM/kg; assay type: functional; outline: as §1
Rattus norvegicus [11] = assay: In vivo accumulation of 5HTP in percent of saline control was determined in limbic forebrain of reserpine pretreated rat at dose of 3.5 uM/kg; assay type: functional; outline: as §1
Rattus norvegicus [12] = assay: In vivo accumulation of DOPA in percent of saline control was determined in cortex of reserpine pretreated rat at dose of 3.5 uM/kg; assay type: functional; outline: as §1
Rattus norvegicus [13] = assay: In vivo accumulation of 5HTP in percent of saline control was determined in cortex of reserpine pretreated rat at dose of 3.5 uM/kg; assay type: functional; outline: as §1
Rattus norvegicus [14] = assay: In vivo accumulation of DOPA in percent of saline control was determined in striatum of reserpine pretreated rat at dose of 3.5 uM/kg; assay type: functional; outline: as §1
Rattus norvegicus [15] = assay: In vivo accumulation of 5HTP in percent of saline control was determined in striatum of reserpine pretreated rat at dose of 3.5 uM/kg; assay type: functional; outline: as §1
D(2) dopamine receptor [16] = target: T1, D(2) dopamine receptor; assay: Displacement of [3H]raclopride from human Dopamine receptor D2A
D(1A) dopamine receptor [17] = target: T3, D(1A) dopamine receptor; assay: Affinity for dopamine receptor D1 binding measured by competition against [3H]-SCH- 23390 to rat striatal membrane; design: species or system Striatum; outline: as §2
Rattus norvegicus [18] = assay: In vivo accumulation of 5HTP in percent of saline control was determined in limbic forebrain of reserpine pretreated rat at a dose of 30 uM/kg; assay type: functional; outline: as §1
Rattus norvegicus [19] = assay: In vivo accumulation of DOPA in percent of saline control was determined in striatum of reserpine pretreated rat at a dose of 30 uM/kg; assay type: functional; outline: as §1
Rattus norvegicus [20] = assay: In vivo accumulation of 5HTP in percent of saline control was determined in cortex of reserpine pretreated rat at a dose of 30 uM/kg; assay type: functional; outline: as §1
Rattus norvegicus [21] = assay: In vivo accumulation of DOPA in percent of saline control was determined in limbic forebrain of reserpine pretreated rat at a dose of 30 uM/kg; assay type: functional; outline: as §1
Rattus norvegicus [22] = assay: In vivo accumulation of 5HTP in percent of saline control was determined in striatum of reserpine pretreated rat at a dose of 30 uM/kg; assay type: functional; outline: as §1
Rattus norvegicus [23] = assay: In vivo accumulation of DOPA in percent of saline control was determined in cortex of reserpine pretreated rat at a dose of 30 uM/kg; assay type: functional; outline: as §1
Rattus norvegicus [24] = assay: In vivo accumulation of DOPA in percent of saline control was determined in cortex of reserpine pretreated rat at a dose of 2.9 uM/kg; assay type: functional
Outline: (§3)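 Reserpine 5 mg/kg sc given 18–20 h before. Single test dose given; 30 min later decarboxylase inhibited with NSD1015 (117 mg/kg sc). 5-HTP or DOPA accumulation measured in limbic forebrain, striatum and cortex, expressed as percent of saline controls (mean ± SEM, n = 2–4). Saline-control DOPA levels given in ng/g tissue. One-way ANOVA with Fischer's PLSD, p < 0.05.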

Rattus norvegicus [25] = assay: In vivo accumulation of DOPA in percent of saline control was determined in limbic forebrain of reserpine pretreated rat at a dose of 2.9 uM/kg; assay type: functional; outline: as §3
Rattus norvegicus [26] = assay: In vivo accumulation of 5HTP in percent of saline control was determined in cortex of reserpine pretreated rat at a dose of 2.9 uM/kg; assay type: functional; outline: as §3
Rattus norvegicus [27] = assay: In vivo accumulation of 5HTP in percent of saline control was determined in limbic forebrain of reserpine pretreated rat at a dose of 2.9 uM/kg; assay type: functional; outline: as §3
Rattus norvegicus [28] = assay: In vivo accumulation of 5HTP in percent of saline control was determined in striatum of reserpine pretreated rat at a dose of 2.9 uM/kg; assay type: functional; outline: as §3
Rattus norvegicus [29] = assay: In vivo accumulation of DOPA in percent of saline control was determined in striatum of reserpine pretreated rat at a dose of 2.9 uM/kg; assay type: functional; outline: as §3
Rattus norvegicus [30] = assay: In vivo accumulation of DOPA in percent of saline control was determined in cortex of reserpine pretreated rat at a dose of 3.3 uM/kg; assay type: functional; outline: as §1
Rattus norvegicus [31] = assay: In vivo accumulation of 5HTP in percent of saline control was determined in limbic forebrain of reserpine pretreated rat at a dose of 3.3 uM/kg; assay type: functional; outline: as §1
Rattus norvegicus [32] = assay: In vivo accumulation of DOPA in percent of saline control was determined in striatum of reserpine pretreated rat at a dose of 3.3 uM/kg; assay type: functional; outline: as §1
Rattus norvegicus [33] = assay: In vivo accumulation of DOPA in percent of saline control was determined in limbic forebrain of reserpine pretreated rat at a dose of 3.3 uM/kg; assay type: functional; outline: as §1
Rattus norvegicus [34] = assay: In vivo accumulation of 5HTP in percent of saline control was determined in striatum of reserpine pretreated rat at a dose of 3.3 uM/kg; assay type: functional; outline: as §1
Rattus norvegicus [35] = assay: In vivo accumulation of 5HTP in percent of saline control was determined in cortex of reserpine pretreated rat at a dose of 3.3 uM/kg; assay type: functional; outline: as §1
Rattus norvegicus [36] = assay: In vivo accumulation of DOPA in percent of saline control was determined in striatum of reserpine pretreated rat at a dose of 3.7 uM/kg; assay type: functional; outline: as §1
Rattus norvegicus [37] = assay: In vivo accumulation of 5HTP in percent of saline control was determined in limbic forebrain of reserpine pretreated rat at a dose of 3.7 uM/kg; assay type: functional; outline: as §1
Rattus norvegicus [38] = assay: In vivo accumulation of 5HTP in percent of saline control was determined in cortex of reserpine pretreated rat at a dose of 3.7 uM/kg; assay type: functional; outline: as §1
Rattus norvegicus [39] = assay: In vivo accumulation of DOPA in percent of saline control was determined in cortex of reserpine pretreated rat at a dose of 3.7 uM/kg; assay type: functional; outline: as §1
Rattus norvegicus [40] = assay: In vivo accumulation of 5HTP in percent of saline control was determined in striatum of reserpine pretreated rat at a dose of 3.7 uM/kg; assay type: functional; outline: as §1
Rattus norvegicus [41] = assay: In vivo accumulation of DOPA in percent of saline control was determined in limbic forebrain of reserpine pretreated rat at a dose of 3.7 uM/kg; assay type: functional; outline: as §1

T1 sequence (P14416 whole entry): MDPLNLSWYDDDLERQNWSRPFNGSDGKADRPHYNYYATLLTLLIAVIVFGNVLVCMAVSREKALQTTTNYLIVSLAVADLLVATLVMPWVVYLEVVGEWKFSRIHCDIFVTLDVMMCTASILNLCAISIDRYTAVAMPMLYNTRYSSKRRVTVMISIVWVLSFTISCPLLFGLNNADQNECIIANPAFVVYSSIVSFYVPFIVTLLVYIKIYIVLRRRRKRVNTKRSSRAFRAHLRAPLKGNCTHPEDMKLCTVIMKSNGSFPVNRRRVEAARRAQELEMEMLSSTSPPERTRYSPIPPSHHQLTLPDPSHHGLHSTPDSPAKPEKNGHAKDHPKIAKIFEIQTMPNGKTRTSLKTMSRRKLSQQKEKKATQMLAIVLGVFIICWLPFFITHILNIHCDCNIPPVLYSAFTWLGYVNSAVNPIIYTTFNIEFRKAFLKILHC
T3 sequence (P18901 whole entry): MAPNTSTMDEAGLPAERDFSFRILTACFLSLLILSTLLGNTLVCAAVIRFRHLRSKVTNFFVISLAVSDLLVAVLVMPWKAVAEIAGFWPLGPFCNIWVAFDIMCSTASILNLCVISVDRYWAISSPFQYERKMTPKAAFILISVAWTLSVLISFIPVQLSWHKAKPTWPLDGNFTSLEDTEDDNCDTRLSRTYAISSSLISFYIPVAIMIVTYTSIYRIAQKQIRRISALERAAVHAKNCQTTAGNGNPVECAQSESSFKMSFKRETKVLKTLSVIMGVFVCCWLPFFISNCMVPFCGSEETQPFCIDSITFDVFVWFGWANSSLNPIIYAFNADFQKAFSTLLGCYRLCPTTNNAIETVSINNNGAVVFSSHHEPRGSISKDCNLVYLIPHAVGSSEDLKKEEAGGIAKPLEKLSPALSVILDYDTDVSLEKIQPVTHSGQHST

| Compound | Ki (D(2) dopamine receptor [7]) [nM] | Ki [8] [nM] | Ki (D(1A) dopamine receptor [9]) [nM] | Ki (D(2) dopamine receptor [16]) [nM] | other results |
| --- | --- | --- | --- | --- | --- |
| CCCN1CCc2cccc3c2[C@H]1Cc1cccc(O)c1-3 | – | – | – | – | Accumulation (Rattus norvegicus [1]): 122; Accumulation (Rattus norvegicus [2]): 66; Accumulation (Rattus norvegicus [3]): 29; Accumulation (Rattus norvegicus [4]): 87; Accumulation (Rattus norvegicus [5]): 106; Accumulation (Rattus norvegicus [6]): 97 |
| CN1CCc2cccc3c2[C@H]1Cc1cccc(C(N)=O)c1-3 | > 10000 | 198 | > 4000 | – | – |
| CN1CCc2cccc3c2[C@H]1Cc1cccc(O)c1-3 | – | – | – | – | Accumulation (Rattus norvegicus [10]): 67; Accumulation (Rattus norvegicus [11]): 98; Accumulation (Rattus norvegicus [12]): 103; Accumulation (Rattus norvegicus [13]): 93; Accumulation (Rattus norvegicus [14]): 30; Accumulation (Rattus norvegicus [15]): 83 |
| Oc1cccc2c1-c1cccc3c1[C@@H](C2)N(Cc1ccccc1)CC3 | > 1000 | > 5000 | > 3000 | – | – |
| COc1cccc2c1-c1cccc3c1[C@@H](C2)N(C)CC3 | – | 5.1 | 606 | 551 | – |
| COc1cccc2c1-c1cccc3c1[C@@H](C2)N(C(C)C)CC3 | – | 375 | – | 1000 | Ki (D(1A) dopamine receptor [17]): > 10 µM |
| CN1CCc2cccc3c2[C@H]1Cc1cccc(OS(=O)(=O)C(F)(F)F)c1-3 | – | 7.7 | 386 | 195 | – |
| COc1cccc2c1-c1cccc3c1[C@@H](C2)NCC3 | > 1000 | 8.3 | > 5000 | – | – |
| COc1ccccc1-c1cccc2c1-c1cccc3c1[C@@H](C2)N(C)CC3 | 1330 | 26.9 | > 3000 | – | – |
| C=Cc1cccc2c1-c1cccc3c1[C@@H](C2)N(C)CC3 | – | 6 | – | 177 | Ki (D(1A) dopamine receptor [17]): 0.72 µM |
| CN1CCc2cccc3c2[C@H]1Cc1cccc(C#N)c1-3 | – | 41.1 | 279 | 183 | – |
| CCCN1CCc2cccc3c2[C@H]1Cc1cccc(OC)c1-3 | 826 | 31.3 | > 5000 | – | Accumulation (Rattus norvegicus [18]): 96; Accumulation (Rattus norvegicus [19]): 43; Accumulation (Rattus norvegicus [20]): 89; Accumulation (Rattus norvegicus [21]): 66; Accumulation (Rattus norvegicus [22]): 87; Accumulation (Rattus norvegicus [23]): 82 |
| CC(=O)c1cccc2c1-c1cccc3c1[C@@H](C2)N(C)CC3 | 311 | 57.1 | – | – | Ki (D(1A) dopamine receptor [17]): 4.69 µM |
| Cc1cccc2c1-c1cccc3c1[C@@H](C2)N(C)CC3 | – | 14.4 | 700 | 201 | – |
| CN1CCc2cccc3c2[C@H]1Cc1cccc(-c2ccccc2)c1-3 | – | 1.8 | – | 233 | Ki (D(1A) dopamine receptor [17]): 3.63 µM; Accumulation (Rattus norvegicus [24]): 107; Accumulation (Rattus norvegicus [25]): 95; Accumulation (Rattus norvegicus [26]): 133; Accumulation (Rattus norvegicus [27]): 95; Accumulation (Rattus norvegicus [28]): 106; Accumulation (Rattus norvegicus [29]): 93 |
| CC(C)N1CCc2cccc3c2[C@H]1Cc1cccc(O)c1-3 | 1010 | 437 | > 10000 | – | – |
| CCc1cccc2c1-c1cccc3c1[C@@H](C2)N(C)CC3 | – | 4.5 | 270 | 79.2 | Accumulation (Rattus norvegicus [30]): 100; Accumulation (Rattus norvegicus [31]): 83; Accumulation (Rattus norvegicus [32]): 92; Accumulation (Rattus norvegicus [33]): 87; Accumulation (Rattus norvegicus [34]): 95; Accumulation (Rattus norvegicus [35]): 104 |
| COc1cccc2c1-c1cccc3c1[C@@H](C2)N(Cc1ccccc1)CC3 | > 1000 | 3220 | > 10000 | – | – |
| Oc1cccc2c1-c1cccc3c1[C@@H](C2)NCC3 | > 1000 | 5.7 | 1100 | – | Accumulation (Rattus norvegicus [36]): 71; Accumulation (Rattus norvegicus [37]): 108; Accumulation (Rattus norvegicus [38]): 122; Accumulation (Rattus norvegicus [39]): 96; Accumulation (Rattus norvegicus [40]): 89; Accumulation (Rattus norvegicus [41]): 78 |
